Experimental data reported in ChEMBL document CHEMBL3272012, “5-(Tetradecyloxy)-2-furancarboxylic acid and related hypolipidemic fatty acid-like alkyloxyarylcarboxylic acids” (J Med Chem, 1977).

Columns and labels:
Rattus norvegicus [1] = assay: Increase in cholesterol level in Wistar rat liver at 439 umol/kg/day administered through diet for 4 days; type: ADME, organism-based; details: in vivo, po, 96 h
Rattus norvegicus [2] = assay: Hypolipidemic activity in Wistar rat assessed as reduction in plasma triglyceride level at 439 umol/kg/day administered through diet for 4 days; type: functional; details: 96 h
Outline: (§1)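 Young male Wistar rats (initial weight 170-190 g), groups of six, fed compound mixed into Purina Lab Chow ad libitum for 4 or 10 days; daily dose calculated from food consumption and body weight. Bled by cardiac puncture; plasma cholesterol and triglycerides by automated procedures; percent reduction versus simultaneous untreated controls, Student's t test.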

Rattus norvegicus [3] = assay: Hypolipidemic activity in Wistar rat assessed as reduction in plasma cholesterol level at 439 umol/kg/day administered through diet for 4 days; type: functional; details: 96 h
Outline: (§2)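 Young male Wistar rats, 170-190 g initial weight, groups of six, given compound mixed thoroughly into Purina Lab Chow ad libitum for 4 or 10 days as stated. Daily dose calculated from food consumption and body weight. Bled by cardiac puncture at end of treatment; plasma cholesterol measured by automated procedure. Expressed as percent reduction versus simultaneous untreated control group; Student's t test.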

Rattus norvegicus [4] = assay: Hypolipidemic activity in Wistar rat assessed as reduction in plasma triglyceride level at 417 umol/kg/day administered through diet for 10 days; type: functional; details: 240 h
Rattus norvegicus [5] = assay: Increase in cholesterol level in Wistar rat liver at 417 umol/kg/day administered through diet for 10 days; type: ADME, organism-based; details: in vivo, po, 240 h
Rattus norvegicus [6] = assay: Increase in liver weight in Wistar rat at 439 umol/kg/day administered through diet for 4 days; type: ADME, organism-based; details: in vivo, po, 96 h
Outline: (§3)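 Male Wistar rats (170-190 g initial), groups of six, dosed via diet ad libitum for 4 or 10 days, daily dose from food consumption. Liver wet weight measured, expressed as g/100 g final body weight, compared with untreated controls run simultaneously.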

Rattus norvegicus [7] = assay: Increase in liver weight in Wistar rat at 417 umol/kg/day administered through diet for 10 days; type: ADME, organism-based; details: in vivo, po, 240 h
Rattus norvegicus [8] = assay: Hypolipidemic activity in Wistar rat assessed as reduction in plasma triglyceride level at 419 umol/kg/day administered through diet for 10 days; type: functional; details: 240 h; outline: as §1
Rattus norvegicus [9] = assay: Increase in cholesterol level in Wistar rat liver at 419 umol/kg/day administered through diet for 10 days; type: ADME, organism-based; details: in vivo, po, 240 h
Outline: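 Male Wistar rats (170-190 g), six per group, given compound by admixture to lab chow ad libitum for 4 or 10 days, dose derived from food intake. Liver cholesterol determined by automated procedure, expressed as mg/g wet tissue, compared with an untreated control group by Student's t test.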

Rattus norvegicus [10] = assay: Hypolipidemic activity in Wistar rat assessed as reduction in plasma cholesterol level at 419 umol/kg/day administered through diet for 10 days; type: functional; details: 240 h; outline: as §2
Rattus norvegicus [11] = assay: Hypolipidemic activity in Wistar rat assessed as reduction in plasma cholesterol level at 417 umol/kg/day administered through diet for 10 days; type: functional; details: 240 h
Outline: (§4)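 Young male Wistar rats, 170-190 g at start, in groups of six, given compound mixed into Purina Lab Chow ad libitum for 4 or 10 days as stated. Daily dose was calculated from food consumption and body weight. Plasma was taken by cardiac puncture at the end and cholesterol measured by automated procedure. Results are % reduction versus a concurrent untreated control group, with Student's t test.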

Rattus norvegicus [12] = assay: Increase in liver weight in Wistar rat at 419 umol/kg/day administered through diet for 10 days; type: ADME, organism-based; details: in vivo, po, 240 h; outline: as §3
Rattus norvegicus [13] = assay: Increase in liver weight in Wistar rat at 362 umol/kg/day administered through diet for 4 days; type: ADME, organism-based; details: in vivo, po, 96 h
Rattus norvegicus [14] = assay: Increase in cholesterol level in Wistar rat liver at 362 umol/kg/day administered through diet for 4 days; type: ADME, organism-based; details: in vivo, po, 96 h
Rattus norvegicus [15] = assay: Increase in liver weight in Wistar rat at 437 umol/kg/day administered through diet for 4 days; type: ADME, organism-based; details: in vivo, po, 96 h
Rattus norvegicus [16] = assay: Hypolipidemic activity in Wistar rat assessed as reduction in plasma cholesterol level at 437 umol/kg/day administered through diet for 4 days; type: functional; details: 96 h; outline: as §2
Rattus norvegicus [17] = assay: Increase in cholesterol level in Wistar rat liver at 437 umol/kg/day administered through diet for 4 days; type: ADME, organism-based; details: in vivo, po, 96 h
Rattus norvegicus [18] = assay: Hypolipidemic activity in Wistar rat assessed as reduction in plasma triglyceride level at 437 umol/kg/day administered through diet for 4 days; type: functional; details: 96 h
Rattus norvegicus [19] = assay: Increase in cholesterol level in Wistar rat liver at 319 umol/kg/day administered through diet for 4 days; type: ADME, organism-based; details: in vivo, po, 96 h
Rattus norvegicus [20] = assay: Hypolipidemic activity in Wistar rat assessed as reduction in plasma cholesterol level at 319 umol/kg/day administered through diet for 4 days; type: functional; details: 96 h; outline: as §4
Rattus norvegicus [21] = assay: Hypolipidemic activity in Wistar rat assessed as reduction in plasma triglyceride level at 319 umol/kg/day administered through diet for 4 days; type: functional; details: 96 h
Outline: (§5)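 Young male Wistar rats, 170-190 g initial weight, six per group, fed drug mixed thoroughly into Purina Lab Chow ad libitum for the stated days; daily dose calculated from food consumption and body weight. Bled by cardiac puncture at end; plasma cholesterol and triglycerides by automated procedures, expressed as percent reduction versus simultaneous untreated controls; Student's t test.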

Rattus norvegicus [22] = assay: Increase in liver weight in Wistar rat at 319 umol/kg/day administered through diet for 4 days; type: ADME, organism-based; details: in vivo, po, 96 h
Rattus norvegicus [23] = assay: Increase in liver weight in Wistar rat at 766 umol/kg/day administered through diet for 10 days; type: ADME, organism-based; details: in vivo, po, 240 h
Rattus norvegicus [24] = assay: Increase in liver weight in Wistar rat at 1693 umol/kg/day administered through diet for 10 days; type: ADME, organism-based; details: in vivo, po, 240 h
Rattus norvegicus [25] = assay: Hypolipidemic activity in Wistar rat assessed as reduction in plasma triglyceride level at 304 umol/kg/day administered through diet for 10 days; type: functional; details: 240 h; outline: as §5
Rattus norvegicus [26] = assay: Hypolipidemic activity in Wistar rat assessed as reduction in plasma triglyceride level at 119 umol/kg/day administered through diet for 10 days; type: functional; details: 240 h; outline: as §5
Rattus norvegicus [27] = assay: Increase in liver weight in Wistar rat at 119 umol/kg/day administered through diet for 10 days; type: ADME, organism-based; details: in vivo, po, 240 h
Rattus norvegicus [28] = assay: Hypolipidemic activity in Wistar rat assessed as reduction in plasma triglyceride level at 1693 umol/kg/day administered through diet for 10 days; type: functional; details: 240 h; outline: as §5
Rattus norvegicus [29] = assay: Hypolipidemic activity in Wistar rat assessed as reduction in plasma cholesterol level at 766 umol/kg/day administered through diet for 10 days; type: functional; details: 240 h; outline: as §1
Rattus norvegicus [30] = assay: Inhibition of cholesterol biosynthesis in Ad Lib fed Wistar rat liver assessed as sodium [1-14C]acetate incorporation at 261 mg/kg/day administered through diet for 7 days measured 1 hr after labeled acetate challenge by liquid scintillation spectrometry (reference value: 12.7 +/- 2.6 x 10^-3 dpm); type: functional
Rattus norvegicus [31] = assay: Inhibition of cholesterol biosynthesis in meal fed Wistar rat liver assessed as sodium [1-14C]acetate incorporation at 188 mg/kg/day administered through diet for 7 days measured 1 hr after labeled acetate challenge by liquid scintillation spectrometry (reference value: 41.3 +/- 3.2 x 10^-3 dpm); type: functional
Rattus norvegicus [32] = assay: Inhibition of fatty acid biosynthesis in meal fed Wistar rat liver assessed as sodium [1-14C]acetate incorporation at 188 mg/kg/day administered through diet for 7 days measured 1 hr after labeled acetate challenge by liquid scintillation spectrometry (reference value: 182 +/- 22 x 10^-3 dpm); type: functional
Rattus norvegicus [33] = assay: Hypolipidemic activity in Wistar rat assessed as reduction in plasma triglyceride level at 766 umol/kg/day administered through diet for 10 days; type: functional; details: 240 h
Rattus norvegicus [34] = assay: Hypolipidemic activity in Wistar rat assessed as reduction in plasma cholesterol level at 1693 umol/kg/day administered through diet for 10 days; type: functional; details: 240 h; outline: as §4
Rattus norvegicus [35] = assay: Inhibition of fatty acid biosynthesis in Ad Lib fed Wistar rat liver assessed as sodium [1-14C]acetate incorporation at 261 mg/kg/day administered through diet for 7 days measured 1 hr after labeled acetate challenge by liquid scintillation spectrometry (reference value: 27.2 +/- 4.8 x 10^-3 dpm); type: functional
Rattus norvegicus [36] = assay: Hypolipidemic activity in Wistar rat assessed as reduction in plasma cholesterol level at 304 umol/kg/day administered through diet for 10 days; type: functional; details: 240 h; outline: as §4
Rattus norvegicus [37] = assay: Hypolipidemic activity in Wistar rat assessed as reduction in plasma cholesterol level at 119 umol/kg/day administered through diet for 10 days; type: functional; details: 240 h; outline: as §4
Rattus norvegicus [38] = assay: Increase in liver weight in Wistar rat at 304 umol/kg/day administered through diet for 10 days; type: ADME, organism-based; details: in vivo, po, 240 h

CCCCCCCCCCCCCCCOc1ccc(C(=O)OC)cc1
Activity (Rattus norvegicus [1]): 9%
inhibition in vivo at 439 µmol/kg (Rattus norvegicus [2]): 46%
inhibition in vivo at 439 µmol/kg (Rattus norvegicus [3]): 19%
inhibition in vivo at 417 µmol/kg (Rattus norvegicus [4]): 73%
Activity (Rattus norvegicus [5]): 9%
Activity (Rattus norvegicus [6]): 7%
Activity (Rattus norvegicus [7]): 0%
inhibition in vivo at 419 µmol/kg (Rattus norvegicus [8]): 57%
Activity (Rattus norvegicus [9]): 2%
inhibition in vivo at 419 µmol/kg (Rattus norvegicus [10]): 20%
inhibition in vivo at 417 µmol/kg (Rattus norvegicus [11]): 37%
Activity (Rattus norvegicus [12]): 15%

CCCCCCCCCCCCCCCCCCCCOc1ccc(C(=O)OC)cc1
Activity (Rattus norvegicus [13]): 4%
Activity (Rattus norvegicus [14]): 0%

CCCCCCCCCCCCCCCCOc1ccc(C(=O)O)o1
Activity (Rattus norvegicus [15]): 4%
inhibition in vivo at 437 µmol/kg (Rattus norvegicus [16]): 24%
Activity (Rattus norvegicus [17]): 5%
inhibition in vivo at 437 µmol/kg (Rattus norvegicus [18]): 25%

CCCCCCCCCCCCCOc1ccc(C(=O)O)o1
Activity (Rattus norvegicus [19]): 3%
inhibition in vivo at 319 µmol/kg (Rattus norvegicus [20]): 31%
inhibition in vivo at 319 µmol/kg (Rattus norvegicus [21]): 6%
Activity (Rattus norvegicus [22]): 15%

CCOC(=O)C(C)(C)Oc1ccc(Cl)cc1 [CLOFIBRATE]
Activity (Rattus norvegicus [23]): 22%
Activity (Rattus norvegicus [24]): 50%
inhibition in vivo at 304 µmol/kg (Rattus norvegicus [25]): 48%
inhibition in vivo at 119 µmol/kg (Rattus norvegicus [26]): 30%
Activity (Rattus norvegicus [27]): 0%
inhibition in vivo at 1693 µmol/kg (Rattus norvegicus [28]): 78%
inhibition in vivo at 766 µmol/kg (Rattus norvegicus [29]): 36%
Activity (Rattus norvegicus [30]): 4100 dpm
Activity (Rattus norvegicus [31]): 43300 dpm
Activity (Rattus norvegicus [32]): 205000 dpm
inhibition in vivo at 766 µmol/kg (Rattus norvegicus [33]): 66%
inhibition in vivo at 1693 µmol/kg (Rattus norvegicus [34]): 41%
Activity (Rattus norvegicus [35]): 50000 dpm
inhibition in vivo at 304 µmol/kg (Rattus norvegicus [36]): 18%
inhibition in vivo at 119 µmol/kg (Rattus norvegicus [37]): 9%
Activity (Rattus norvegicus [38]): 2%
